{"source": "ChEMBL document CHEMBL4261600", "about": "(Eur J Med Chem, 2018)", "key": {"[1]": {"organism": "Homo sapiens", "experiment": "Selectivity ratio of IC50 for recombinant full length His-tagged human CDK8/CyclinC to IC50 for recombinant full length His-tagged human CDK9/CyclinT1"}, "[2]": {"molecular_target": "Rho-associated protein kinase 1 (Homo sapiens) (UniProt Q13464)", "experiment": "Binding affinity to wild-type human partial length ROCK1 (M1 to R415 residues) expressed in mammalian expression system assessed as remaining unbound target protein level at 1000 nM by Kinomescan method relative to control"}, "[3]": {"molecular_target": "T1, Cyclin-dependent kinase 9 (Homo sapiens, UniProt P50750)", "T1 sequence (P50750 whole entry, the tested form may be a part)": "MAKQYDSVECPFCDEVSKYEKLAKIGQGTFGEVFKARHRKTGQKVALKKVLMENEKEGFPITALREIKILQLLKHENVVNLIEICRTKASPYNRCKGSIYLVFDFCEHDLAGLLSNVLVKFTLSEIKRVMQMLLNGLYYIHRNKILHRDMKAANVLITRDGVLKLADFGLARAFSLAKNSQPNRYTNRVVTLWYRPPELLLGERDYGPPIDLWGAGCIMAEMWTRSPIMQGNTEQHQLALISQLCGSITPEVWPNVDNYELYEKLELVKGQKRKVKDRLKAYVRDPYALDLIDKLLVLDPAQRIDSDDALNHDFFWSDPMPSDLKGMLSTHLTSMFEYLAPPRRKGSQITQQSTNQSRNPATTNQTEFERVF", "experiment": "Inhibition of CDK9 in human MV4-11 cells assessed as decrease in RNA polymerase 2 phosphorylation at Ser 2 residues in CTD domain after 2 hrs by immunoblotting analysis", "type": "cell-based"}, "[4]": {"tested_on": "MV4-11", "experiment": "Induction of apoptosis in human MV4-11 cells assessed as decrease in MCL-1 level after 2 hrs by immunoblotting analysis", "type": "functional, cell-based"}, "[5]": {"molecular_target": "T1, Cyclin-dependent kinase 9", "experiment": "Inhibition of CDK9 in human MEC1 cells assessed as decrease in phosphorylation at Thr 186 residues up to 3 uM after 2 hrs by immunoblotting analysis", "type": "cell-based"}, "[6]": {"tested_on": "A-375", "experiment": "Antiproliferative activity against human A375 cells after 72 hrs by Celltiter-Glo assay", "type": "functional", "details": "A-375, 72 h", "how_it_was_run": "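Cells seeded at 3000/well in 96-well plates, exposed to serially diluted compound for 72 h at 37 °C, 5% CO2. Viability read by CellTiter-Glo luminescence and normalized to DMSO control. GI50 derived from curve fit, mean of three independent measurements. Culture media: DMEM/10% FBS for adherent lines; IMDM for MV4-11 and MEC-1/2; RPMI 1640 for suspension lines and CHL.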"}, "[7]": {"molecular_target": "Serine/threonine-protein kinase PAK 3 (Homo sapiens) (UniProt O75914)", "sequence (O75914 whole entry, looked up, the tested form may be a part)": "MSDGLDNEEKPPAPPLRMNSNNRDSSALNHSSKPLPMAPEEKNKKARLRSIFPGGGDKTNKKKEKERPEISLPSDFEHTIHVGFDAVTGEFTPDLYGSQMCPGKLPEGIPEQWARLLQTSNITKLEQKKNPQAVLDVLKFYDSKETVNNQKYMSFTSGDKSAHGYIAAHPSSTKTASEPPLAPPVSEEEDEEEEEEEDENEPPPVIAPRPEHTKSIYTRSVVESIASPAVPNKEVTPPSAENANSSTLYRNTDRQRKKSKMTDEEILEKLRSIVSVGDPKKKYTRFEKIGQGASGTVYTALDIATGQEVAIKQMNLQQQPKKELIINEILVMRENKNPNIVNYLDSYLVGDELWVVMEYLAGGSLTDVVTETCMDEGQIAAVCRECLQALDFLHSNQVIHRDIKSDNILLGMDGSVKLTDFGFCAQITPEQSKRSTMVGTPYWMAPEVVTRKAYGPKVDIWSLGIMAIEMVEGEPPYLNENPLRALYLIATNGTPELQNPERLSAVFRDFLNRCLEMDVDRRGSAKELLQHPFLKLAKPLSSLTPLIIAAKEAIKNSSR", "experiment": "Binding affinity to wild-type human full length PAK3 (M1 to R544 residues) expressed in bacterial expression system assessed as remaining unbound target protein level at 1000 nM by Kinomescan method relative to control", "how_it_was_run": "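Profiled in a KINOMEscan binding panel with the inhibitor at a single concentration of 1 μM. Binding to each kinase was read out as percent of control, relative to a DMSO control. Strong binders were defined as those with a percent control value below 1.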"}, "[8]": {"molecular_target": "Ephrin type-A receptor 4 (Homo sapiens) (UniProt P54764)", "experiment": "Binding affinity to wild-type human partial length EPHA4 (T601 to R897 residues) expressed in bacterial expression system assessed as remaining unbound target protein level at 1000 nM by Kinomescan method relative to control"}, "[9]": {"molecular_target": "Tyrosine-protein kinase Fes/Fps (Homo sapiens) (UniProt P07332)", "sequence (P07332 whole entry, the tested form may be a part)": "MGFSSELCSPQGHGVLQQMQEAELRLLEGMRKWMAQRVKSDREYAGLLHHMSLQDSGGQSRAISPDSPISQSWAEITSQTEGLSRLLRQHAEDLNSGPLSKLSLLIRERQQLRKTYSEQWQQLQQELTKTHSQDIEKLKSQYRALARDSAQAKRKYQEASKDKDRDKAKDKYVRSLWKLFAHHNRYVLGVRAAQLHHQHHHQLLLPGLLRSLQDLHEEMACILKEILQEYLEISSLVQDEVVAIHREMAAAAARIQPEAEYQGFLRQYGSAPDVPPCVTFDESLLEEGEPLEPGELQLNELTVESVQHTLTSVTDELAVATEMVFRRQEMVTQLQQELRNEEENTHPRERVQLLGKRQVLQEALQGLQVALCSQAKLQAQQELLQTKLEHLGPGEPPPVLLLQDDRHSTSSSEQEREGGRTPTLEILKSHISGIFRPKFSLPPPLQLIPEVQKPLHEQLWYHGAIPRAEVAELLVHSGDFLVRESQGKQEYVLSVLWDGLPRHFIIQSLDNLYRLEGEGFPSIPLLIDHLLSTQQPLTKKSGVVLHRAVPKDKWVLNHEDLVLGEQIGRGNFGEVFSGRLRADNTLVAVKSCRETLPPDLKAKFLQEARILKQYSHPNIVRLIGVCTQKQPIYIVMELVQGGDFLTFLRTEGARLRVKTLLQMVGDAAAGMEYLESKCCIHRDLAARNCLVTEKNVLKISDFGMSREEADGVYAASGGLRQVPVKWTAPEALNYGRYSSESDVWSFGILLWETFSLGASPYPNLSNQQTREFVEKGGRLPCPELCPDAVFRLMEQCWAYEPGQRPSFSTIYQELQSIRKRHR", "experiment": "Binding affinity to wild-type human partial length FES (I527 to R822 residues) expressed in bacterial expression system assessed as remaining unbound target protein level at 1000 nM by Kinomescan method relative to control", "how_it_was_run": "(§1)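 KINOMEscan binding panel of 468 kinases/mutants. Inhibitor was tested at a single concentration of 1 μM. Binding is reported as percent of control, defined relative to a DMSO control.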"}, "[10]": {"molecular_target": "Serine/threonine-protein kinase DCLK1 (Homo sapiens) (UniProt O15075)", "sequence (O15075 whole entry, the tested form may be a part)": "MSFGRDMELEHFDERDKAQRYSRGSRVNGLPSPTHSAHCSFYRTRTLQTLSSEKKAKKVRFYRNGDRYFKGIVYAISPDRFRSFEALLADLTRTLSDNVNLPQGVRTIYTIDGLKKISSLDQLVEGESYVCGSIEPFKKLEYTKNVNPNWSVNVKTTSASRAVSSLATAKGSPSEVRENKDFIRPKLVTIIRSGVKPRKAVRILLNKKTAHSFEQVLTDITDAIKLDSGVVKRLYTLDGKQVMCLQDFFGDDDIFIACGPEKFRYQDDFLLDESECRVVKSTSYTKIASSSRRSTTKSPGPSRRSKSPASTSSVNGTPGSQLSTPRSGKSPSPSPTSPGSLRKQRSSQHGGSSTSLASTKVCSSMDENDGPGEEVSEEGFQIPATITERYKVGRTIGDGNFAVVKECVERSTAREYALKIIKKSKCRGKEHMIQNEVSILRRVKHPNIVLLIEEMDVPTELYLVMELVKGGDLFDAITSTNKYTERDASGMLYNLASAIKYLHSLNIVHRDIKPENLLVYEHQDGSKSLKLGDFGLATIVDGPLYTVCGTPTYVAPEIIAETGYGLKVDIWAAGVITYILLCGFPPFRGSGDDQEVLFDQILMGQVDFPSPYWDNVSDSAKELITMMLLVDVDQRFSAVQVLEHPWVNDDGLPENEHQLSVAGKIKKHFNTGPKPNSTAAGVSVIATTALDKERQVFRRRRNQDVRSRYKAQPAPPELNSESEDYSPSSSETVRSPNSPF", "experiment": "Binding affinity to wild-type human partial length DCAMKL1 (L270 to A662 residues) expressed in mammalian expression system assessed as remaining unbound target protein level at 1000 nM by Kinomescan method relative to control"}, "[11]": {"molecular_target": "Mitogen-activated protein kinase kinase kinase 10 (Homo sapiens) (UniProt Q02779)", "sequence (Q02779 whole entry, looked up, the tested form may be a part)": "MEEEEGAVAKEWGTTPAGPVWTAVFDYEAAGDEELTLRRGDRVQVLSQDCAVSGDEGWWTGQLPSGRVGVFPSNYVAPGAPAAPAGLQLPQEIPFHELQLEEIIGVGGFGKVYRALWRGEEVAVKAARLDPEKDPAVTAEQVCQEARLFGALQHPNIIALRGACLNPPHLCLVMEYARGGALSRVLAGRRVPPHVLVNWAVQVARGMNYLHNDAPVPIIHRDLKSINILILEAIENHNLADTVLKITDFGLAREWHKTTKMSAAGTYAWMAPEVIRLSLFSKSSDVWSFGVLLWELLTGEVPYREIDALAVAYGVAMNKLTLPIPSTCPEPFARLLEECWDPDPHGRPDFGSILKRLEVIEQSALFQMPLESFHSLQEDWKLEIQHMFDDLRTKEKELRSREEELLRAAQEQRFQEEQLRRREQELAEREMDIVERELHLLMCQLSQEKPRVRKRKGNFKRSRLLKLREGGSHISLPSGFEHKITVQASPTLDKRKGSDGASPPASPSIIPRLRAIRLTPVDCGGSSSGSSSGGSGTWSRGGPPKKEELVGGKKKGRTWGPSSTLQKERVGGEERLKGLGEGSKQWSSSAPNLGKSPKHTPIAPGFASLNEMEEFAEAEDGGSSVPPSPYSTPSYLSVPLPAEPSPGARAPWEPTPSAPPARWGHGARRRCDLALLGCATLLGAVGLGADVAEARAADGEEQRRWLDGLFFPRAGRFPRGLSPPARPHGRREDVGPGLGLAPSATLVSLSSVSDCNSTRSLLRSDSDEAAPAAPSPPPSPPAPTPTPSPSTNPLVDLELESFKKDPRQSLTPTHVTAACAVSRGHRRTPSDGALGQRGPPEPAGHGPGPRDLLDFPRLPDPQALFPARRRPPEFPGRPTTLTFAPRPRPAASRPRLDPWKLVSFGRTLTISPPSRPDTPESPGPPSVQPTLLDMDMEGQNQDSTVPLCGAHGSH", "experiment": "Binding affinity to wild-type human partial length MLK2 (V52 to W380 residues) expressed in bacterial expression system assessed as remaining unbound target protein level at 1000 nM by Kinomescan method relative to control", "how_it_was_run": "as §1"}, "[12]": {"molecular_target": "STE20/SPS1-related proline-alanine-rich protein kinase (Homo sapiens) (UniProt Q9UEW8)", "experiment": "Binding affinity to wild-type human partial length STK39 (P43 to I357 residues) expressed in mammalian expression system assessed as remaining unbound target protein level at 1000 nM by Kinomescan method relative to control"}, "[13]": {"molecular_target": "Epidermal growth factor receptor (Homo sapiens) (UniProt P00533)", "experiment": "Binding affinity to human partial length EGFR S752-I759del mutant expressed in bacterial expression system assessed as remaining unbound target protein level at 1000 nM by Kinomescan method relative to control", "how_it_was_run": "(§2)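 KINOMEscan competition-binding profiling across the panel of 468 kinases and mutants, with inhibitor tested at 1 μM. Binding is expressed as percent of control, with DMSO as the reference control.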"}, "[14]": {"organism": "Homo sapiens", "experiment": "Selectivity ratio of IC50 for recombinant full length His-tagged human CDK1/CyclinB to IC50 for recombinant full length His-tagged human CDK9/CyclinT1"}, "[15]": {"molecular_target": "Mast/stem cell growth factor receptor Kit (Homo sapiens) (UniProt P10721)", "sequence (P10721 whole entry, the tested form may be a part)": "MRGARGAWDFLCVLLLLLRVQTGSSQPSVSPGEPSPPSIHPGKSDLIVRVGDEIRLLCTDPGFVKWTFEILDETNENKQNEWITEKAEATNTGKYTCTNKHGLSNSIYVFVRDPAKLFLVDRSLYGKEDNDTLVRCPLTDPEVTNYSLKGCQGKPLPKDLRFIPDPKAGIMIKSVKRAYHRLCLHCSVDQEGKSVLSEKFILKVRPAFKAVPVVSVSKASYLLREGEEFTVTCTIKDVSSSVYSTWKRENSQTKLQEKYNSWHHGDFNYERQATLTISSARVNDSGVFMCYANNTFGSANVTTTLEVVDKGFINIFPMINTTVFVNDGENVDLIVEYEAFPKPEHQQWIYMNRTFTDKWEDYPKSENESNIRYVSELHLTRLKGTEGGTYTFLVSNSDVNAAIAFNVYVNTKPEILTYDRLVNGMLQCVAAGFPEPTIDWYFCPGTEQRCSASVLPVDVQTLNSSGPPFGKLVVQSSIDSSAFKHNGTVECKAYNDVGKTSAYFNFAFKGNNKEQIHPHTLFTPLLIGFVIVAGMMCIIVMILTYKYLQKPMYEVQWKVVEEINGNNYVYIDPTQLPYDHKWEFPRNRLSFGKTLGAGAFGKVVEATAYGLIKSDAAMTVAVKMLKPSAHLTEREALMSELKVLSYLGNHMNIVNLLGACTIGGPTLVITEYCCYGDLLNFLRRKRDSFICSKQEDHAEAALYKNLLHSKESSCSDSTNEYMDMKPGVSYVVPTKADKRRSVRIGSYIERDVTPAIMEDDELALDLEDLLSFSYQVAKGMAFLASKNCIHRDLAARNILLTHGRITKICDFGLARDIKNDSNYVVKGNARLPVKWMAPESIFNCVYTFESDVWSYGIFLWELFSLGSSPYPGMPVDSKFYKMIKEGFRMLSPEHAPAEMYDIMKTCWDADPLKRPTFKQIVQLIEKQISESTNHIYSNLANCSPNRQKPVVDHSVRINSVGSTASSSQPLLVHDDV", "experiment": "Binding affinity to wild-type human partial length KIT (I571 to D952 residues) expressed in bacterial expression system assessed as remaining unbound target protein level at 1000 nM by Kinomescan method relative to control"}, "[16]": {"molecular_target": "Mitogen-activated protein kinase kinase kinase 11 (Homo sapiens) (UniProt Q16584)", "experiment": "Binding affinity to wild-type human partial length MLK3 (I77 to W399 residues) expressed in bacterial expression system assessed as remaining unbound target protein level at 1000 nM by Kinomescan method relative to control"}, "[17]": {"molecular_target": "Cyclin-dependent kinase 16 (Homo sapiens) (UniProt Q00536)", "experiment": "Binding affinity to wild-type human partial length PCTK1 (G160 to A474 residues) expressed in mammalian expression system assessed as remaining unbound target protein level at 1000 nM by Kinomescan method relative to control", "how_it_was_run": "as §1"}, "[18]": {"molecular_target": "Serine/threonine-protein kinase 38 (Homo sapiens) (UniProt Q15208)", "experiment": "Binding affinity to wild-type human partial length NDR1 (N33 to E449 residues) expressed in mammalian expression system assessed as remaining unbound target protein level at 1000 nM by Kinomescan method relative to control"}, "[19]": {"molecular_target": "Protein kinase C iota type (Homo sapiens) (UniProt P41743)", "sequence (P41743 whole entry, the tested form may be a part)": "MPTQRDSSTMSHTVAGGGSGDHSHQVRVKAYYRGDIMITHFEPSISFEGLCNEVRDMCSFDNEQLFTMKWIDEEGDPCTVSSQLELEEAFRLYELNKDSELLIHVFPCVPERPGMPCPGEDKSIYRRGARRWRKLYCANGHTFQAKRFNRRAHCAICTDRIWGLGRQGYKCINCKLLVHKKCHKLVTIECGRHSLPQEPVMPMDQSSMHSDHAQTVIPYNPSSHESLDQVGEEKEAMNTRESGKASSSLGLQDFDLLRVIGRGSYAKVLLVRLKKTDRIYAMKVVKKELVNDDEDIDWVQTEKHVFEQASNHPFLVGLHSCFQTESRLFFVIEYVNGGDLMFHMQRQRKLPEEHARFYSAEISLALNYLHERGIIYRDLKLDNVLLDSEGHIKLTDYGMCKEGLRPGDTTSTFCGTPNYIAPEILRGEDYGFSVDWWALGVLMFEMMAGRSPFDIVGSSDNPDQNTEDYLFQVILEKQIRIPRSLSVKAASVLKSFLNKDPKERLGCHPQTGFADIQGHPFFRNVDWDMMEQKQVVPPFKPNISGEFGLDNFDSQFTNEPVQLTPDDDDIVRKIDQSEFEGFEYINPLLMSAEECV", "experiment": "Binding affinity to wild-type human partial length PRKCI (H215 to V587 residues) expressed in mammalian expression system assessed as remaining unbound target protein level at 1000 nM by Kinomescan method relative to control"}, "[20]": {"tested_on": "Receptor-type tyrosine-protein kinase FLT3 (Homo sapiens), P36888 [UNDEFINED MUTATION]", "experiment": "Binding affinity to human partial length FLT3 ITD mutant expressed in bacterial expression system assessed as remaining unbound target protein level at 1000 nM by Kinomescan method relative to control", "how_it_was_run": "as §2"}, "[21]": {"tested_on": "Phosphatidylinositol 4,5-bisphosphate 3-kinase catalytic subunit alpha isoform (Homo sapiens), P42336 [Q546K]", "experiment": "Binding affinity to human partial length PIK3CA Q546K mutant (R108 to N1068 residues) expressed in mammalian expression system assessed as remaining unbound target protein level at 1000 nM by Kinomescan method relative to control", "how_it_was_run": "as §2"}, "[22]": {"molecular_target": "T1, Cyclin-dependent kinase 9", "experiment": "Inhibition of CDK9 in human HL60 cells assessed as decrease in phosphorylation at Thr 186 residues up to 3 uM after 2 hrs by immunoblotting analysis", "type": "cell-based"}, "[23]": {"experiment": "Tmax in Sprague-Dawley rat at 20 mg/kg, po by LC-MS/MS analysis", "type": "ADME, organism-based", "details": "in vivo"}}, "note": "Activity calls are given as the source filed them."}
{"smiles": "COCCN[C@H]1CC[C@H](Nc2cc(-c3csc(NCC4(C#N)CCOCC4)n3)c(Cl)cn2)CC1", "values": [{"measurement": "Ratio IC50", "setting": "[1]", "value": "> 1000"}, {"measurement": "Activity", "setting": "[2]", "value": 93, "unit": "%"}, {"measurement": "EC50", "setting": "[3]", "value": "< 100", "unit": "nM"}, {"measurement": "inhibition", "setting": "[3]", "value": "Dose-dependent effect"}, {"measurement": "Activity", "setting": "[4]", "value": "Dose-dependent effect"}, {"measurement": "inhibition", "setting": "[5]", "value": "inactive"}, {"measurement": "GI50", "setting": "[6]", "value": 44, "unit": "nM"}, {"measurement": "Activity", "setting": "[7]", "value": 97, "unit": "%"}, {"measurement": "Activity", "setting": "[8]", "value": 96, "unit": "%"}, {"measurement": "Activity", "setting": "[9]", "value": 99, "unit": "%"}, {"measurement": "Activity", "setting": "[10]", "value": 100, "unit": "%"}, {"measurement": "Activity", "setting": "[11]", "value": 99, "unit": "%"}, {"measurement": "Activity", "setting": "[12]", "value": 57, "unit": "%"}, {"measurement": "Activity", "setting": "[13]", "value": 87, "unit": "%"}, {"measurement": "Ratio IC50", "setting": "[14]", "value": "> 1000"}, {"measurement": "Activity", "setting": "[15]", "value": 91, "unit": "%"}, {"measurement": "Activity", "setting": "[16]", "value": 85, "unit": "%"}, {"measurement": "Activity", "setting": "[17]", "value": 46, "unit": "%"}, {"measurement": "Activity", "setting": "[18]", "value": 78, "unit": "%"}, {"measurement": "Activity", "setting": "[19]", "value": 100, "unit": "%"}, {"measurement": "Activity", "setting": "[20]", "value": 89, "unit": "%"}, {"measurement": "Activity", "setting": "[21]", "value": 88, "unit": "%"}, {"measurement": "inhibition", "setting": "[22]", "value": "inactive"}, {"measurement": "Tmax", "setting": "[23]", "value": 3.33, "unit": "h"}]}
